Measured values from ChEMBL document CHEMBL1667759, “Molecular modeling study and synthesis of quinazolinone-arylpiperazine derivatives as α1-adrenoreceptor antagonists” (Eur J Med Chem, 2011).
Counter-ions that a name gives are not always drawn.

What was measured:
Assay type in all cases: functional
[1] = system: Felis catus; test: Hypotensive activity in normotensive cat assessed as reduction in systolic blood pressure at 500 mg/kg, iv; conditions: Artery
In short: (§1)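 Male cats (2e3 kg), acclimatized 7 days at 22 °C with 12 h light/dark cycle; groups of six. Single 500 mg/kg dose injected via femoral vein, flushed with 1 mL saline. Systolic and diastolic pressure recorded with mercury manometer on smoked kymograph; mean ± SD and % change versus control, significance by one-way ANOVA at P < 0.05. Experiments run 8–10 a.m.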

[2] = system: Felis catus; test: Hypotensive activity in normotensive cat assessed as reduction in diastolic blood pressure at 500 mg/kg, iv; conditions: Artery; in short: as §1
[3] = species: Rattus norvegicus; test: Vasodilatory activity in Wistar rat aortic rings without endothelium assessed as reduction in norepinephrine hydrochloride-induced vasoconstriction; conditions: Wister, Aorta
In short: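 Thoracic aortic rings from male Wister rats (250e350 g), killed by cervical dislocation and bleeding after light ether anaesthesia. Contraction to norepinephrine hydrochloride (10^-6 M) measured before and after increasing compound concentrations; compounds dissolved in DMSO (0.01 M stock), with DMSO-alone controls. IC50 = concentration giving 50% reduction of maximal NE contracture, derived by best-fit line.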

| Compound | inhibition in vivo at 500 mg/kg [1] [%] | inhibition in vivo at 500 mg/kg [2] [%] | IC50 [3] [µM] |
| --- | --- | --- | --- |
| COc1cc2nc(C)n(NC(=O)CCN3CCN(c4ccccc4)CC3)c(=O)c2cc1OC | 15.6 | 13.9 | – |
| COc1cc2nc(C)n(NC(=O)CCN3CCN(C(=O)c4ccco4)CC3)c(=O)c2cc1OC | 9.38 | 11.1 | – |
| CCOC(=O)c1nc2cc(OC)c(OC)cc2c(=O)n1NC(=O)CCN1CCN(c2ccccc2OC)CC1 | 12.4 | 13.9 | 400 |
| COc1cc2nc(C)n(NC(=O)CCN3CCN(c4ccccc4OC)CC3)c(=O)c2cc1OC | 42.2 | 40 | 201 |
| COc1cc2nc(C)n(NC(=O)CCN3CCN(c4ccc([N+](=O)[O-])cc4)CC3)c(=O)c2cc1OC | 5 | 6.82 | – |
| COc1ccccc1N1CCN(CC(=O)Nn2c(C)nc3ccccc3c2=O)CC1 | 0 | 0 | – |
| COc1ccccc1N1CCN(Cc2nc3ccccc3c(=O)[nH]2)CC1 | 23.7 | 21.7 | 303 |
| COc1cc2nc(C)n(NC(=O)CN3CCN(c4ccccc4OC)CC3)c(=O)c2cc1OC | 3.13 | 2.78 | – |
| COc1cc2nc(N3CCN(C(=O)c4ccco4)CC3)nc(N)c2cc1OC [PRAZOSIN HYDROCHLORIDE] | 29 | 29 | 487 |
| CCOC(=O)c1nc2cc(OC)c(OC)cc2c(=O)n1NC(=O)CN1CCN(c2ccccc2OC)CC1 | 2.22 | 4.02 | – |
